High-throughput results (PubChem)
EBV gp42 block = Epstein-Barr virus gp42 inhibitors, primary screen, biochemical, uHTS, fluorescence polarization; Glycoprotein 42 (Epstein-Barr virus (strain AG876)), Q1HVG2; Fluorescence polarization binding assay, mP read-out; inhibition, % (tested at 21.74 µM); 220,000 tested, 0.42% active; AID 1085, 2008; in the data active means inhibition above about 50%
MEX-5 binding = MEX-5 zinc finger RNA-binding disruptors – biochemical, C. elegans, fluorescence polarization, MLPCN library, primary screen; Zinc finger protein mex-5 (Caenorhabditis elegans), Q9XUB2; MEX-5/FITC-TCR2 RNA binding; hits give low values; activity score (negative = inhibition of binding), % at 10 µM; 300,000 tested, 0.38% active; AID 1832, 2009;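 active means inhibition past about -25% in most replicates, and total fluorescence under double the plate's negative control median, limit read from the data; inconclusive means replicates evenly split on the limit, or fluorescence at least double controls; inactive means too little inhibition in most replicates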;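 further: 0% = DMSO and -100% = 5 µM competing unlabeled TCR2 RNA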
LANA-H2B inh = blockers of LANA interaction with H2A/H2B – biochemical, FP readout, HTS, primary screen. Protein LANA1 (Human herpesvirus 8 type P (isolate GK18)), Q9QR71. cell-free LANA-H2A/H2B peptide, fluorescence polarization. inhibition, % (concentration not given with the values). 320,000 tested, 0.6% active; in the data active means inhibition mostly above about 10%, no sharp cut-off; inactive means mostly below about 6.7%
Target sequence (Q9QR71 whole entry, looked up): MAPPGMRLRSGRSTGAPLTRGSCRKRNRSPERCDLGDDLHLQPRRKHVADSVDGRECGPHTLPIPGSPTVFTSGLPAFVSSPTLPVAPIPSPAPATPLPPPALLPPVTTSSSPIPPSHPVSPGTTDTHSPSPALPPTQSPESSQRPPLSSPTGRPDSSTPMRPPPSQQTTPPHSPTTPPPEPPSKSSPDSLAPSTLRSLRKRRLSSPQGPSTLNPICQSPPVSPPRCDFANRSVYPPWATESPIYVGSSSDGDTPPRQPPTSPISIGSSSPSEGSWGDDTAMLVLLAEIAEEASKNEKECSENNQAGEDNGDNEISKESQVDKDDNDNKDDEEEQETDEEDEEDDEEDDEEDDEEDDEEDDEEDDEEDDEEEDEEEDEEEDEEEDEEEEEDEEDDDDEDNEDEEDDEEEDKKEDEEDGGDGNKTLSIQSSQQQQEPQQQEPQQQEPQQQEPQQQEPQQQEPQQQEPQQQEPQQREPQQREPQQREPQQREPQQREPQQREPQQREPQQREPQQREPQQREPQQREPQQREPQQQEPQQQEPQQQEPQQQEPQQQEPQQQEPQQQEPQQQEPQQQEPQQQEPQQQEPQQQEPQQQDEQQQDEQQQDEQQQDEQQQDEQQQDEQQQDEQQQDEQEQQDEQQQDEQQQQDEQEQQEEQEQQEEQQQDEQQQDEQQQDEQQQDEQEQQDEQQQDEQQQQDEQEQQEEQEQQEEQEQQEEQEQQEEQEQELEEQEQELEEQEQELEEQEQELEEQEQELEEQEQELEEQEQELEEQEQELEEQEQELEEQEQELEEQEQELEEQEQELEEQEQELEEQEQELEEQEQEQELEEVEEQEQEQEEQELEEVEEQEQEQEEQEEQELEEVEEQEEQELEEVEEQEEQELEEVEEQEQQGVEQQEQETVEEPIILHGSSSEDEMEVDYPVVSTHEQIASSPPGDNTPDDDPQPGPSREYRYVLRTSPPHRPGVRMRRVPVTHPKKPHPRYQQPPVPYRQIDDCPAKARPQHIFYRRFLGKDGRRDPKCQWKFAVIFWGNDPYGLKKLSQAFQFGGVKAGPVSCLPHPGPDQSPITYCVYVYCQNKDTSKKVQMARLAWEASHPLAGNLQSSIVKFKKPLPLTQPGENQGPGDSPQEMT
Runt-CBFb FRET = inhibitors of RUNX1 Runt–CBFb binding, primary screen, biochemical, FRET, Cerulean-Runt, Venus-CBFb, uHTS | 220,000 tested, 0.46% active | Cerulean-Runt/Venus-CBFb FRET ratio 530/480, 1 h | inhibition, % at 20 µM | Runt-related transcription factor 1 (Homo sapiens) + Core-binding factor subunit beta …;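 active means inhibition over about 50% at 20 µM in the single-dose screen, limit read from the data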;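 further: 0% = DMSO wells and 100% = excess unlabeled CBFb competitor control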
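Doses: 20 µM compound in 1% DMSO | Material: Cerulean-labeled Runt domain protein | Amount: Each fluorescent fusion protein 100 nM | Schedule: Two 1 h room-temperature incubations shielded from light | Measured by: FRET fluorescence | Evaluation: Loss of energy transfer signal | Controls: Unlabeled CBFb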
RanGTP-Imp inh = inhibitors of RanGTP-importin-beta interaction, primary screen, biochemical, FRET, CFP-Ran, YFP-importin-beta, homogeneous | Ran GTPase (GTP-bound) - importin-beta complex | cell-free CFP-Ran/YFP-importin-beta FRET ratio | inhibition, % (test concentration not listed) | 300,000 tested, 1.1% active | AID 2216, 2009;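 active means more than half of the replicate wells show a fall in the fluorescence ratio signal beyond about 16%, limit read from the data, passing the limit was not always enough; inconclusive means exactly half of the replicate wells pass the set limit; inactive means fewer than half of replicates pass the limit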;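 further: 0% = DMSO wells and 100% = Ran loaded with GDP instead of GTP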
Runt-SMMHC FRET = inhibitors of RUNX1 Runt–CBFb-SMMHC binding, primary screen, biochemical, FRET, Cerulean-Runt, Venus-CBFb-SMMHC, uHTS | Runt-related transcription factor 1 (Homo sapiens) + Core-binding factor subunit beta … | Cerulean-Runt/Venus-CBFb-SMMHC FRET ratio 530/480, 1 h | inhibition, % at 20 µM | 220,000 tested, 0.74% active | AID 1434, 2008;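 active means mean inhibition across duplicate retests at 20 µM reaching about 50%, limit read from the data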;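 further: 0% = DMSO wells and 100% = wells with excess untagged CBFb-SMMHC; inhibitors lower the FRET ratio by blocking Runt binding to CBFb-SMMHC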
* hit, by the source's call. In the library only some 2.4% were active in any assay of this set; here they are far more common.

How did Cc1nnc(NC(=O)c2ccc(S(=O)(=O)N3CCCCC3C)cc2)o1 (configuration not stated) do in these assays?
MEX-5 binding: -3; LANA-H2B inh: -4; RanGTP-Imp inh: 4

What do the screens show for `Cc1cc(C)c(NC(=O)CC(C)(C)C)c(Cl)c1`?
EBV gp42 block: -3; MEX-5 binding: 2; LANA-H2B inh: 2; Runt-CBFb FRET: -1; RanGTP-Imp inh: 0; Runt-SMMHC FRET: -4

What do the screens show for `CCOc1ccc(C(=O)COC(=O)c2nn(CC)c(=O)c3ccccc23)cc1`?
LANA-H2B inh: 13*

What do the screens show for `COc1ccc(-c2coc3c(C)c4oc(=O)c(CC(=O)O)c(C)c4cc23)cc1`?
MEX-5 binding: -2; RanGTP-Imp inh: 12

Results for C(=N\N1CCOCC1)/c1nc(-c2ccccc2)n2ccccc12 ?
EBV gp42 block: 62*; MEX-5 binding: 1; LANA-H2B inh: -1; Runt-CBFb FRET: 0; RanGTP-Imp inh: 2; Runt-SMMHC FRET: -4

Results for Cc1csc(SCC(=O)NCc2ccccc2Cl)n1 ?
EBV gp42 block: 2; MEX-5 binding: -3; LANA-H2B inh: -3; Runt-CBFb FRET: -1; RanGTP-Imp inh: 4; Runt-SMMHC FRET: -1

How did CCOc1ccc2nc3c(cc2c1)CN(CCCO)C(=NCCOC)S3 do in these assays?
EBV gp42 block: -16; MEX-5 binding: 3; LANA-H2B inh: 1; Runt-CBFb FRET: 4; RanGTP-Imp inh: -2; Runt-SMMHC FRET: -18

What do the screens show for `CC(=O)N1CCc2cc(S(=O)(=O)N3CC(C)CC(C)C3)ccc21` (configuration not stated)?
LANA-H2B inh: 3; RanGTP-Imp inh: 2

How did CCn1ncc(C2=NOC(C(=O)NCc3ccc(Cl)cc3)C2)c1C (configuration not stated) do in these assays?
EBV gp42 block: -1; MEX-5 binding: -1; LANA-H2B inh: 58*; Runt-CBFb FRET: 2; RanGTP-Imp inh: -3; Runt-SMMHC FRET: -4

How did CCCCCCCc1c(O)nc(SCC(=O)O)[nH]c1=O do in these assays?
EBV gp42 block: -10; MEX-5 binding: 3; LANA-H2B inh: 48*; Runt-CBFb FRET: -1; RanGTP-Imp inh: 7; Runt-SMMHC FRET: -7

Results for CC(=O)OCC(=O)NCc1ccc2c(c1)OCO2 ?
EBV gp42 block: -13; MEX-5 binding: 3; LANA-H2B inh: -3; Runt-CBFb FRET: 87*; RanGTP-Imp inh: -6; Runt-SMMHC FRET: 68

What do the screens show for `Cc1ccc(CNC(=O)C2CC(c3cccc([N+](=O)[O-])c3)=NO2)o1` (configuration not stated)?
EBV gp42 block: -14; MEX-5 binding: 1; LANA-H2B inh: 1; Runt-CBFb FRET: 0; RanGTP-Imp inh: 2; Runt-SMMHC FRET: 3

What do the screens show for `O=C(CSc1nc(CCC2CCCC2)nc2ccccc12)NCc1ccc2c(c1)OCO2`?
EBV gp42 block: -17; MEX-5 binding: -1; LANA-H2B inh: 15*; Runt-CBFb FRET: 0; RanGTP-Imp inh: -5; Runt-SMMHC FRET: 1

What do the screens show for `COc1ccc(C(=O)N2CCC(n3c(C)nc4cc(F)ccc43)CC2)cc1`?
EBV gp42 block: 7; MEX-5 binding: 0; LANA-H2B inh: 2; Runt-CBFb FRET: -1; RanGTP-Imp inh: 0; Runt-SMMHC FRET: 0

Results for Cc1cc(C(=O)CSc2nncn2C)c(C)n1-c1ccccc1 ?
EBV gp42 block: 3; MEX-5 binding: -2; LANA-H2B inh: 0; Runt-CBFb FRET: 1; RanGTP-Imp inh: -4; Runt-SMMHC FRET: -2

Results for CC1CCC2(CC1)NC(=O)N(CC(=O)Nc1cccc(S(=O)(=O)N3CCCC3)c1)C2=O (configuration not stated) ?
LANA-H2B inh: 0

Results for COc1ccc(-c2noc(CNC(=O)CCCN3C(=O)[C@H]4CC=CC[C@H]4C3=O)n2)cc1 ?
MEX-5 binding: 1; LANA-H2B inh: -6; RanGTP-Imp inh: 8

Results for COc1cccc(CNC(=O)c2cnc(-c3ccccn3)nc2C(F)(F)F)c1 ?
EBV gp42 block: 6; MEX-5 binding: -1; LANA-H2B inh: -23; Runt-CBFb FRET: 0; RanGTP-Imp inh: 30*; Runt-SMMHC FRET: 6

Results for CC(=O)N1c2ccc(S(=O)(=O)N(C)c3cc(C)ccc3C)cc2CC1C (configuration not stated) ?
MEX-5 binding: 0; LANA-H2B inh: 2; RanGTP-Imp inh: -1

Results for Cc1cc2c3c(ccc(C)c3n1)N=CN2c1ccccc1 ?
EBV gp42 block: 7; MEX-5 binding: -1; LANA-H2B inh: 0; Runt-CBFb FRET: 65*; RanGTP-Imp inh: 92*; Runt-SMMHC FRET: 60*

What do the screens show for `Cc1nc(S/C(=C/c2ccc(OCc3ccc(C(=O)O)cc3)cc2)C(=O)O)n[nH]1`?
EBV gp42 block: 1; MEX-5 binding: -69*; LANA-H2B inh: -2; Runt-CBFb FRET: -4; RanGTP-Imp inh: 0; Runt-SMMHC FRET: -4

How did CN1CC=C2C(C#N)=C(N)C(C#N)(C#N)[C@H](c3cccs3)[C@H]2C1 do in these assays?
EBV gp42 block: 36; MEX-5 binding: -68*; LANA-H2B inh: 13; Runt-CBFb FRET: 37; RanGTP-Imp inh: 55*; Runt-SMMHC FRET: 75*

How did C[N+]1(CC(=O)NNc2c3ccccc3nc3ccccc23)CCOCC1 do in these assays?
EBV gp42 block: -17; MEX-5 binding: 0; LANA-H2B inh: -4; Runt-CBFb FRET: 4; RanGTP-Imp inh: 2; Runt-SMMHC FRET: 14

What do the screens show for `CN1CCN(C(=O)CN(C)S(=O)(=O)c2ccc3ccccc3c2)CC1`?
EBV gp42 block: 1; MEX-5 binding: 0; LANA-H2B inh: 6; RanGTP-Imp inh: inconclusive

What do the screens show for `COc1ccc(CNC(=O)CSc2ccc(Br)cc2)cc1OC`?
EBV gp42 block: -6; MEX-5 binding: 3; LANA-H2B inh: -1; Runt-CBFb FRET: 1; RanGTP-Imp inh: 3; Runt-SMMHC FRET: -6

How did NS(=O)(=O)c1ccc(NNC(=O)c2ccccc2)cc1 do in these assays?
EBV gp42 block: -15; MEX-5 binding: -1; LANA-H2B inh: 1; Runt-CBFb FRET: 3; RanGTP-Imp inh: 1; Runt-SMMHC FRET: -4

How did CCOC(=O)c1c(NC(=O)C2COc3ccccc3O2)sc2c1CCN(Cc1ccccc1)C2 (configuration not stated) do in these assays?
EBV gp42 block: -8; MEX-5 binding: -5; LANA-H2B inh: -1; Runt-CBFb FRET: 49; RanGTP-Imp inh: 90*; Runt-SMMHC FRET: 48
